{"source": "ChEMBL document CHEMBL3751694", "about": "“1-Piperazinylphthalazines as potential VEGFR-2 inhibitors and anticancer agents: Synthesis and in vitro biological evaluation” (Eur J Med Chem, 2016)", "assay_type_in_all_cases": "functional", "key": {"[1]": {"test": "(§1) Growth inhibition of human BT549 cells at 10 uM after 48 hrs by SRB method", "settings": "BT-549, 48 h, read-out: GI", "outline": "(§2)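 NCI 56-line primary screen at a single 10^-5 M concentration. Cells grown in RPMI 1640 with 5% FBS and 2 mM L-glutamine, plated at 5000–40,000 cells/well, then preincubated for 24 h. Exposure was 48 h at 37 °C and 5% CO2. Adherent cells were fixed with cold TCA at 10% final, suspension cells at 16%. Staining used 0.4% SRB, read at 515 nm. Results are % growth inhibition relative to control.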"}, "BT-549": {"tested_on": "BT-549", "test": "as §1", "outline": "as §2"}, "SK-MEL-28": {"tested_on": "SK-MEL-28", "test": "Growth inhibition of human SK-MEL-28 cells at 10 uM after 48 hrs by SRB method", "settings": "SK-MEL-28, 48 h, read-out: GI", "outline": "as §2"}}, "note": "The source made the active and inactive calls. The rule behind the calls is not given here.", "data": [{"smiles": "Cc1nc(NC(=O)CN2CCN(c3nnc(-c4ccccc4)c4ccccc34)CC2)sc1C(=O)Nc1ccccc1", "values": [{"measurement": "inhibition of growth at 10 µM", "setting": "[1]", "value": 56, "unit": "%"}]}, {"smiles": "CCOC(=O)c1ccc(NC(=O)CN2CCN(c3nnc(-c4ccccc4)c4ccccc34)CC2)cc1", "values": [{"measurement": "growth inhibition (GI)", "setting": "BT-549", "value": "Active"}, {"measurement": "inhibition of growth at 10 µM", "setting": "SK-MEL-28", "value": 55, "unit": "%"}]}]}
